The target of series [1] is T1, GNAQ/GNA11 (Homo sapiens, UniProt P50148+P29992).
T1 sequence (P50148 whole entry): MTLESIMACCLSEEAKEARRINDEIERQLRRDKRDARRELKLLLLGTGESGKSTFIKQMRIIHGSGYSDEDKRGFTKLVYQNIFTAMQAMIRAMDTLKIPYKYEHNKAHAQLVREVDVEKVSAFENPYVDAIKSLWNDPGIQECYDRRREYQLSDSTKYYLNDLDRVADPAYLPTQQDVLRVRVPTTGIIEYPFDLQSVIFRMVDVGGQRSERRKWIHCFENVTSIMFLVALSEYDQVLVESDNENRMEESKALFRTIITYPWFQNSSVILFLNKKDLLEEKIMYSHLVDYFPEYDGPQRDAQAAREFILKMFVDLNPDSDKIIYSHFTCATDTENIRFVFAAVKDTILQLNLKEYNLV
T1 sequence (P29992 whole entry): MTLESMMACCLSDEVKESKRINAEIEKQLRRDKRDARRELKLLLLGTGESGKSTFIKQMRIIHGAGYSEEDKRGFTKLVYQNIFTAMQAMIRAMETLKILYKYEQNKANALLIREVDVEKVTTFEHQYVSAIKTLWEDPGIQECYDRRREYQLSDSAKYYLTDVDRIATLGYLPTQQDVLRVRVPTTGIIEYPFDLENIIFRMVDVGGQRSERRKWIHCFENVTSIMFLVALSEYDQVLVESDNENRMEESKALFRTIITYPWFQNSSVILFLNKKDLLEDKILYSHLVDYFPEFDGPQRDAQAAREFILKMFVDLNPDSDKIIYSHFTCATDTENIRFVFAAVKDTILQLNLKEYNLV
The series is described as follows: Binding affinity to Galphaq/11 (unknown origin) expressed in HEK293 cells cotransfected with AT1R/Galphaq-RLuc8/ Ggamma2-venus/Gbeta1 assessed as inhibition of Ang-II induced-BRET signal preincubated for 1 hr followed by Ang-II addition by BRET assay. The series is classed as cell-based. The gist of the method: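 HEK293 cells transiently transfected with AT₁R, Gαq-RLuc8, Gγ2-Venus and untagged Gβ1. Replated 24 h later, washed with HBS, starved 10 min, then pretreated with compound for 1 h at 37 °C. AngII added, followed by coelenterazine. BRET ratio taken as Venus emission (520−570 nm) over RLuc8 emission (370−480 nm). Mean ± SD, n = 3.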

A short description of series [2]: Induction of apoptosis in human 921 cells assessed as viable cells at 5 uM after 48 hrs by Annexin-V-FITC/propidium iodide staining based flow cytometry (reference value: 93.8%). The series is classed as functional. As to conditions: read-out: Activity.
Series [3] in a line: Induction of apoptosis in human 921 cells assessed as early apoptotic cells at 5 uM after 48 hrs by Annexin-V-FITC/propidium iodide staining based flow cytometry (reference value: 3.39%). In kind it is functional.
Series [4] is described as follows: Induction of apoptosis in human 921 cells assessed as late apoptotic cells at 5 uM after 48 hrs by Annexin-V-FITC/propidium iodide staining based flow cytometry (reference value: 2.52%). The series is classed as functional.
Series [5] can be described thus: Induction of apoptosis in human MP41 cells assessed as early apoptotic cells at 15 uM after 48 hrs by Annexin-V-FITC/propidium iodide staining based flow cytometry (reference value: 2.96%). The series is classed as functional.
Series [6] is described as follows: Induction of apoptosis in human MP41 cells assessed as early apoptotic cells at 30 uM after 48 hrs by Annexin-V-FITC/propidium iodide staining based flow cytometry (reference value: 2.96%). The series is classed as functional.
A short description of series [7]: Induction of apoptosis in human MP41 cells assessed as late apoptotic cells at 30 uM after 48 hrs by Annexin-V-FITC/propidium iodide staining based flow cytometry (reference value: 3.28%). In kind it is functional.
For series [8], the system named is MP41. The series is described as follows: Inhibition of cell migration in human MP41 cells at 15 uM incubated for 48 hrs by transwell migration assay. The series is classed as functional, cell-based. The gist of the method:
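Transwell migration: 92.1 and MP41 cells (RPMI-1640, 10% FBS) seeded 1 × 10⁴/well in upper chamber in serum-free medium, 20% FBS medium below; overnight at 37 °C, then compound for 48 h. Non-migrated cells swabbed off; lower cells crystal violet-stained 30 min, counted by light microscopy. Mean SD of three independent experiments.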

Series [9] is described as follows: Antitumor activity against human MP41 cells xenografted in nude BALB/c mouse assessed as tumor growth inhibition at 30 mg/kg, ip administered for once daily for 21 days and measured every 3 days. The series is classed as functional. As to conditions: 504 h, time 21 day, read-out: TGI. The gist of the method: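 MP41 tumours were passaged subcutaneously mouse-to-mouse in nude BALB/c mice (6−8 weeks, 20−25 g). Tertiary recipients randomized, n = 8/group, given 10 or 30 (mg/kg)/d ip or vehicle for 21 days. Tumour size (V = A × B² × π/6, caliper) and body weight taken every 3 days; tumours excised and weighed on day 22. TGI computed versus the vehicle group.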

In series [10] the target is T2, GNAQ/GNA11 (Homo sapiens) (UniProt P50148+P29992). The series is described as follows: Inhibition of Galphaq/11 in human MP41 cells assessed as induction of YAP phosphorylation at 5 to 15 uM after 48 hrs by Western blot analysis. In kind it is cell-based. As to conditions: dose 5-15 µM. The gist of the method:
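92.1 and MP41 cells plated overnight, then exposed to compound 48 h. Lysed in ice-cold buffer and protein quantified by BCA. Resolved on 8−12% SDS−PAGE and transferred to PVDF. Probed for p-YAP Ser127, total YAP, p-ERK1/2 Thr202/Tyr204 and total ERK1/2, with GAPDH as loading control. ECL detection, triplicate.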

Series [11] concerns the target T2, GNAQ/GNA11 (Homo sapiens). The series is described as follows: Inhibition of Galphaq/11 in human MP41 cells xenografted mouse tumor tissue assessed as induction of YAP phosphorylation at 10 to 30 mg/kg, ip administered for 21 consecutive days by Western blot analysis. The series is classed as organism-based. As to conditions: dose 10-30 mg/kg, time 21.0 day. The gist of the method: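 MP41 xenograft tumours from mice given 10 or 30 mg/kg/day ip for 21 consecutive days were analysed by Western blot. Probed for p-YAP, YAP, p-ERK and ERK, with GAPDH as loading control. Representative of triplicate experiments.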

Series [12] in a line: Tmax in ICR mouse at 30 mg/kg, po measured upto 24 hrs by LC-MS/MS analysis. To be noted: in vivo. The series is classed as ADME, organism-based. The gist of the method:
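Single-dose PK in male ICR mice (n = 6): 10 mg/kg iv or 30 mg/kg po, vehicle 5% DMSO/95% saline. Blood (30 μL) by catheter at 0, 5, 15, 30 min and 1, 2, 4, 6, 8, 24 h; plasma by centrifugation, stored −80 °C, measured by LC–MS/MS. Parameters from noncompartmental analysis, mean SD.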

The nature of series [13]: AUC(0 to t) in ICR mouse at 10 mg/kg, iv measured upto 24 hrs by LC-MS/MS analysis. As to conditions: in vivo. The series is classed as ADME, organism-based. More on the design: route intravenous, dose 10 mg/kg, time <=24. The gist of the method:
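Single dose in male ICR mice, 10 mg/kg iv or 30 mg/kg po, dissolved in 5% DMSO/95% saline. Blood drawn by catheter at 0, 5, 15, 30 min and 1, 2, 4, 6, 8, 24 h. Plasma spun 6800g 6 min at 2−8 °C, stored −80 °C, quantified by LC−MS/MS. Noncompartmental parameters, mean ± SD, n = 6.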

Calls of active or inactive are those of the source. No cut-off for these calls is given here.

On to `CC[C@@H](C)[C@H](N)C(=O)N1CCn2cc(-c3ccccc3)nc2[C@@H]1CC1CCCCC1`, for which, in series [1], the IC50 came out at 55.2 µM. Besides, the viability at 5 µM in [2] stood at 90.1%. Further, the Activity in [3] is on record as 6.08%; in series [4], 3.4%; in series [5], 5.32%; in series [6], 17.9%; in [7], 6.16%. For the same molecule, the inhibition entry in series [8], in [10] and in series [11] was “Active” throughout. In addition, the inhibition in vivo at 30 mg/kg in [9] was 99%. Moreover, the time to peak (Tmax) in series [12] was 25.2 min. The molecule also gave an AUC(0-t) at 24 h in series [13] of 2140 ng·h/mL.

These data come from ChEMBL document CHEMBL4808167, “Design, Synthesis, and Evaluation of Small Molecule Gαq/11 Protein Inhibitors for the Treatment of Uveal Melanoma” (J Med Chem, 2021).
